Among the data in ChEMBL document CHEMBL2021854, “2-Aminopyrimidine based 4-aminoquinoline anti-plasmodial agents. Synthesis, biological activity, structure-activity relationship and mode of action studies” (Eur J Med Chem, 2012) are CC50, MCC and EC50 values, retold here.

The nature of data set [1]: Cytotoxicity against MDCK cells assessed as cell viability by colorimetric formazan-based MTS assay. The note with it: dog, MDCK cells. More on the design: species or system Canis lupus familiaris. A digest of the protocol: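 Cytotoxicity on MDCK cells; 50% cytotoxic concentration from cell viability measured by colorimetric formazan-based MTS assay.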
Background: Tetrazolium dyes change colour on reduction, which living cells bring about.

A short description of data set [2]: Cytotoxicity against MDCK cells assessed as minimum compound concentration required to causes microscopically detectable alteration of normal cell morphology. The note with it: dog. The class given is cell-based, Canis lupus familiaris. The essentials:
(§1)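 Confluent, non-proliferating cell cultures were exposed to the compounds. The endpoint was the minimum concentration producing a microscopically detectable alteration of normal cell morphology.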

Data set [3] in a line: Cytotoxicity against african green monkey Vero cells assessed as minimum compound concentration required to causes microscopically detectable alteration of normal cell morphology. Type of data set: cell-based. The conditions noted are these: chlorocebus sabaeus. A digest of the protocol:
as §1

Data set [4] concerns Human respirovirus 3. Briefly: Antiviral activity against Parainfluenza-3 virus infected in african green monkey Vero cells assessed as inhibition of virus-induced cytopathogenicity after 4 days. Type of data set: functional, organism-based. The note with it: Human respirovirus 3, Vero, 96 h. The essentials: (§2)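 Confluent HEL, Vero or HeLa monolayers were inoculated with 100 CCID50 of virus in the presence of varying concentrations of compound. Cytopathicity was scored when it reached completion in untreated, virus-infected control cultures.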
For orientation: Damage to the host cells serves as the signal in cytopathic effect assays.

For data set [5], the system named is Sindbis virus. The data set can be described thus: Antiviral activity against Sindbis virus infected in african green monkey Vero cells assessed as inhibition of virus-induced cytopathogenicity after 4 days. The class given is functional, organism-based. The note with it: 96 h. The essentials:
as §2

A short description of data set [6]: Cytotoxicity against human HeLa cells assessed as minimum compound concentration required to causes microscopically detectable alteration of normal cell morphology. Type of data set: cell-based. The essentials: as §1
Data set [7] relates to Vesicular stomatitis virus. The data set can be described thus: Antiviral activity against Vesicular stomatitis virus infected in HeLa cells assessed as inhibition of virus-induced cytopathogenicity after 4 days. The class given is functional, organism-based. The note with it: 96 h. The essentials: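 Confluent HEL or HeLa monolayers infected with 100 CCID50 of virus in the presence of varying compound concentrations.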

For data set [8], the system named is Coxsackievirus B4. Briefly: Antiviral activity against Coxsackie virus B4 infected in human HeLa cells assessed as inhibition of virus-induced cytopathogenicity after 4 days. The class given is functional, organism-based. The conditions noted are these: Enterovirus B, 96 h. The essentials:
as §2

The test system of data set [9] is Respiratory syncytial virus. The data set can be described thus: Antiviral activity against Respiratory syncytial virus infected in human HeLa cells assessed as inhibition of virus-induced cytopathogenicity after 4 days. The note with it: 96 h. Type of data set: functional, organism-based. The essentials:
as §2

In data set [10] the test system is Influenza B virus. Briefly: Antiviral activity against Influenza B virus infected in MDCK cells assessed as reduction visual scoring of virus-induced cytopathogenicity after 4 days. Type of data set: functional, organism-based. The conditions noted are these: 96 h. The essentials:
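MDCK monolayers infected with 100 CCID50 of influenza A (H1N1 or H3N2) or influenza B, with varying compound concentrations. Cytopathicity read when untreated infected controls reached complete CPE.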

In data set [11] the test system is Influenza A virus. The data set can be described thus: Antiviral activity against Influenza A virus H1N1 infected in MDCK cells assessed as inhibition of virus-induced cytopathogenicity after 4 days by colorimetric formazan-based MTS assay. The note with it: 96 h. The class given is functional, organism-based.
Data set [12] deals with Influenza A virus. Briefly: Antiviral activity against Influenza A virus H3N2 infected in MDCK cells assessed as inhibition of virus-induced cytopathogenicity after 4 days by colorimetric formazan-based MTS assay. The class given is functional, organism-based. The conditions noted are these: 96 h.

One may read the CC50 as the concentration that lowers cell viability or growth by half. The term EC50 denotes the concentration at which the effect is half-maximal. As for `NC(=O)c1ncn([C@@H]2O[C@H](CO)[C@@H](O)[C@H]2O)n1` [RIBAVIRIN], in data set [1], the CC50 was greater than 100 µM. Also, the MCC in [2] is greater than 100 µM; in data set [3], greater than 250 µM; in data set [6] it was greater than 250 µM. Moreover, the 50% effective concentration (EC50) in [4] was 29 µM; in data set [5] it was greater than 250 µM; in data set [7], greater than 250 µM; in [8] it was greater than 250 µM; in data set [9], greater than 250 µM; in [10], 7 µM. The EC50 turned out to be 6.7 µM in [11] and 5.6 µM in data set [12].
